# IMP-1 inhibitor: IMP-1 metallo-beta-lactamase inhibitors, primary screen, biochemical, epi-absorbance readout, Pseudomonas aeruginosa enzyme | inhibition, % at 5.6 µM | AID 1556, 2009 | purified IMP-1, nitrocefin hydrolysis, epi-absorbance fluorescence | metallo-beta-lactamase IMP-1 (Pseudomonas aeruginosa) | actives 0.45% (n = 290,000);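 active means inhibition above the mean plus 3 SD of all compounds in the same screening run, cut at about 4.5% in these data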;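 further: 0% = IMP-1 with DMSO and 100% = DMSO wells lacking enzyme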
#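 System: Purified recombinant IMP-1 metallo-beta-lactamase enzyme | Measured by: Fluorescence quenching readout, ex 480/em 530 nm | Replication: Singlicate | Incubation: 15 min preincubation plus 25 min reaction at 25 °C | Evaluation: Percent inhibition from optical density relative to buffer-blank wells | Benchmarks: DMSO with and without IMP-1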
# NALP1 inh: NALP1 inflammasome inhibitors in reconstituted yeast, colorimetric, S. cerevisiae, triplicate retest; actives 0.61% (n = 280,000); inhibition, % at 10 µM; AID 2071, 2009; S. cerevisiae NALP1/ASC/caspase-1 growth, X-gal OD620, 72 h; in the data active means inhibition mostly above about 24%, no sharp cut-off; inactive means mostly below about 32%
# UBC9 SUMO inh: inhibitors of in vitro SUMOylation cascade, primary screen, biochemical, HTRF, uHTS; SUMO-conjugating enzyme UBC9 (Homo sapiens), P63279; HTRF SUMOylation assay, SAE1/SAE2 + UBC9; inhibition, % at 35 µM; AID 2006, 2009; actives 0.36% (n = 290,000); in the data active means inhibition above about 50%, passing the limit was not always enough
# Target sequence (P63279 whole entry, looked up): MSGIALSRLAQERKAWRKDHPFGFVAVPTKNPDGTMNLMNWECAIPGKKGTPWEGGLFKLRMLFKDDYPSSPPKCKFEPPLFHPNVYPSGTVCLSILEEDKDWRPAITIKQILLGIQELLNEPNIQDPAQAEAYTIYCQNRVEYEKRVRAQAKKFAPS
# FID counter: compounds displacing fluorescent DNA intercalator, primary screen, artefact control for HCV NS3 helicase inhibitor project, biochemical, FID fluorescence | DNA fluorescent intercalator displacement | inhibition, % at 7.9 µM | actives 0.17% (n = 290,000) | AID 1845, 2009; in the data active means inhibition above about 37%;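 further: 0% = vehicle and 100% = reference compound; higher means more ethidium bromide displaced from hairpin DNA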
# VIM-2 inh: VIM-2 metallo-beta-lactamase inhibitors, primary screen, biochemical, epi-absorbance readout, Pseudomonas aeruginosa enzyme; purified VIM-2, nitrocefin hydrolysis, epi-absorbance fluorescence; inhibition, % at 5.6 µM; actives 0.89% (n = 290,000); AID 1527, 2009;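 active means inhibition above the mean of all tested compounds plus 3 SD, cutoff set per screening run, cut at about 7.5% in these data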;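 further: red hydrolysis product quenches plate fluorescence so inhibitors raise well fluorescence; 0% = enzyme with DMSO and 100% = DMSO without enzyme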
# SUMO Mot1 rescue: yeast Mot1-301 growth rescue at high temperature, primary screen, SUMOylation pathway inhibitor project, S. cerevisiae, ATP luminescence, 38.5C; S. cerevisiae Mot1-301 growth rescue; percent above DMSO median, 100 means doubled; growth rescue, % at 18.8 µM; actives 1% (n = 320,000);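 active means every valid replicate shows activation above 250% relative to neutral control wells; inactive means the rest, any valid replicate at or below 250%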;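 further: OY570 slx delta 5 strain wells were the positive control but not used for scaling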
# Active calls of the source: *; i = inactive; x = not tested or not shown. The list is not random: actives were taken first. Their share in the collection is about 2.9%.
SMILES,IMP-1 inhibitor,NALP1 inh,UBC9 SUMO inh,FID counter,VIM-2 inh,SUMO Mot1 rescue
COC(=O)c1c(C(=O)OC)c2cc(C)ccn2c1Cl,-4,6,0,-6,8.1*,x
CCOC(=O)c1ccccc1NC(=O)CN(c1ccccc1C)S(C)(=O)=O,-2,0,12,-35,-2,25
CCC(CC)N1CCN(C(=O)c2cccc(Cl)c2)CC1,1,-49,-2,0,-1,40
COc1cccc(C2/C(=C(/O)c3ccc(C)cc3)C(=O)C(=O)N2Cc2ccco2)c1 (stereo not drawn),0,18,-1,-22,0,-8
O=C(CSc1nnnn1-c1cccnc1)Nc1ccc(F)cc1F,-2,8,-22,-7,-3,-4
Cc1oc2c(c(C)cc3oc(=O)c(CC(=O)N[C@@H](C)C(=O)O)c(C)c32)c1C,-2,11,51*,-26,0,73
CCOc1nc(Nc2ccc(OC)c(Cl)c2)nc(OCC)n1,-4,0,-20,-11,10*,3
NS(=O)(=O)c1ccc(CNC(=O)c2scc3c2CCCC3)cc1,-1,0,13,-2,1,19
C/C(Cc1ccccc1)=N\NC(=O)CNC(=O)Cc1ccc(Cl)cc1,-4,-9,-2,-26,-5,-5
CCC(CC)NCc1ccc2c(c1)c1ccccc1n2CC,-3,20,-3,33,-1,0
O=C(CNc1cccc2ccccc12)N/N=C/c1ccc(C(=O)O)cc1,-2,3,77*,-23,-3,15
CCSc1nnc(NC(=O)C2CSC3(C)CCC(=O)N23)s1 (stereo not drawn),x,x,x,x,x,9
CCCS(=O)(=O)C/C(N)=N/OC(=O)c1ccccc1Cl,8.3*,x,-8,6,-1,-19
O=C(COC(=O)Cn1cnc2ccccc21)Nc1ccc(F)c(F)c1,x,x,x,x,x,-15
Oc1ccc(Cl)cc1C=Nc1ccc2c3c(cccc13)CC2,0,10,57*,-6,-1,-8
CC1(C)CC(=O)c2cn3nc(C(F)(F)F)nc3nc2C1,0,43*,-2,-5,1,8
COc1cc(OC)cc(-c2n[nH]c(=S)n2-c2ccc3c(c2)OCO3)c1,0,13,-2,-29,8.7*,-6
COc1cc2ccccc2nn1,-2,-5,23,2,-2,4
O=C(CN(Cc1ccco1)C(=O)CNS(=O)(=O)c1ccc(F)cc1)NCc1ccccc1,0,21,-3,-23,0,298*
COc1cc(CNCCN2CCOCC2)ccc1OCc1ccc(Cl)cc1,-3,9,10,16,-1,38
CCOCCCNC(=O)c1c(-c2ccccc2)noc1C,1,-6,-3,-8,3,338*
O=C(OCC(=O)c1ccc[nH]1)c1ccccc1,0,23,13,-10,1,114
O=C(CCl)Nc1cc(-c2ccccc2)nn1-c1ccccc1,-2,77*,10,3,0,18
CS(=O)(=O)NCCOc1ccc(S(=O)(=O)NCCOc2ccccc2)cc1,0,21,2,-6,-3,-17
O=C(Cc1cccs1)Nc1cccc(-c2nc3cc4ccccc4cc3[nH]2)c1,-3,23,-6,5,-2,811*
SMILES,IMP-1 inhibitor,NALP1 inh,UBC9 SUMO inh,FID counter,VIM-2 inh,SUMO Mot1 rescue
COc1ccc(Cl)cc1NS(=O)(=O)c1cccc(C(=O)N2CC(C)OC(C)C2)c1 (stereo not drawn),x,x,x,x,x,0
CC(C)CCN(C(=O)Cc1ccc(Cl)c(Cl)c1)c1c(N)n(Cc2ccccc2)c(=O)[nH]c1=O,-4,0,13,-2,-2,125
COc1ccc(/C=C(/C#N)C(=O)Nc2cccc([N+](=O)[O-])c2)cc1C(=O)O,-1,3,10,9,-1,113
O=C(NNC(=O)c1nn(-c2ccc(F)cc2)ccc1=O)c1ccccc1Cl,8.4*,3,3,-5,-3,-2
O=C(NC(=S)Nc1ccccc1Cl)c1ccco1,-2,14,-7,-1,0,355*
COc1ccc2c(c1)cc1c(=O)n(CC(=O)NC(C)CCc3ccccc3)nc(C)n12 (stereo not drawn),1,18,19,-3,0,-3
COc1ccc(OC)c(S(=O)(=O)Nc2ccc(O)c3ccccc23)c1,0,104*,26,8,4,-14
O=C(CN1C(=O)NC2(CCc3ccccc32)C1=O)c1ccc(Br)cc1 (stereo not drawn),x,x,x,x,x,278*
C=CCc1ccc(OCCOCCN(C)C)c(OC)c1,-4,3,-9,1,0,70
Cc1nnc(SCC(=O)NC2CCCCC2)s1,0,3,9,0,2,x
O=C(COC(=O)CSCC(=O)N1CCCCC1)Nc1ccc(Cl)cc1,0,13,5,-9,-1,338*
CCOc1ccc(-c2cc(NC(=O)Cn3ncc4c3-c3ccccc3OC4)on2)cc1OCC,-4,44*,-9,-7,-2,16
CCOc1ccc(C(C)=O)cc1COc1cccnc1[N+](=O)[O-],-2,4,14,-7,1,5
COC(=O)[C@H](C)NC(=O)Nc1ccc(S(N)(=O)=O)cc1,-3,22,22,2,-3,-9
CC(=O)N(C)c1ccc(NC(=S)Nc2cccc3ccccc23)cc1,-2,1,95*,-6,7,48
Cc1ccnc(NC(=O)Cc2ccc(-c3ccccc3)cc2)c1,12*,4,1,-22,-2,2

# High-throughput results (PubChem)
